Assay results from ChEMBL document CHEMBL1143267, “Type II NADH dehydrogenase of the respiratory chain of Plasmodium falciparum and its inhibitors” (Bioorg Med Chem Lett, 2009).

Assays:
[1] = Inhibition of Plasmodium falciparum NDH2
Summary of the method: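 Purified recombinant His-tagged enzyme, HEPES pH 8.0. Reaction with 200 µM NADH and 100 µM CoQ0. NAD+ product quantified by fluorescence after acetophenone/formic acid derivatisation at 100 °C (ex 372/em 444 nm). Compounds tested up to 10 µM. IC50 from three independent experiments.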

[2] = target: T1, Dihydroorotate dehydrogenase (Plasmodium falciparum, UniProt Q54A96); assay: Inhibition of Plasmodium falciparum DHOD
T1 sequence (Q54A96 whole entry): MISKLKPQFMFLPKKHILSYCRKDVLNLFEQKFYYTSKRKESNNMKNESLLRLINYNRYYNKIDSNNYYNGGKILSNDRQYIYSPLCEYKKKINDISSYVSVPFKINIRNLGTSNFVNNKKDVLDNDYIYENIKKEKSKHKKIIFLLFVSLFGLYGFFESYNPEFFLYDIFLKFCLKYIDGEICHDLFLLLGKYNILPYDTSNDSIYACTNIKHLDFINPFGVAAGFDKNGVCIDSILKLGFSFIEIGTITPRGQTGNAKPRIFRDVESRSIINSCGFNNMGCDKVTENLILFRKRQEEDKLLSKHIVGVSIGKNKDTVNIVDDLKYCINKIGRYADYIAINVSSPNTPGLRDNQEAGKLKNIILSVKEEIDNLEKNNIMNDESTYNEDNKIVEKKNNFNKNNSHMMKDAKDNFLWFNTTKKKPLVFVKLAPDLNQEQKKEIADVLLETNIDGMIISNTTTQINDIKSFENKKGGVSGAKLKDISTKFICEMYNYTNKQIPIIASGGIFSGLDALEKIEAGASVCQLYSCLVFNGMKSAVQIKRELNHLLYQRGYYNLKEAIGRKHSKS
Summary of the method: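 DCIP-coupled chromogenic assay with 500 µM L-dihydroorotate and 115 µM CoQ0 as electron acceptor. Compounds tested up to 10 µM. IC50 from three independent experiments.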

[3] = target: T2, Dihydroorotate dehydrogenase (fumarate) (Saccharomyces cerevisiae S288c, UniProt P28272); assay: Inhibition of Saccharomyces cerevisiae DHOD
T2 sequence (P28272 whole entry): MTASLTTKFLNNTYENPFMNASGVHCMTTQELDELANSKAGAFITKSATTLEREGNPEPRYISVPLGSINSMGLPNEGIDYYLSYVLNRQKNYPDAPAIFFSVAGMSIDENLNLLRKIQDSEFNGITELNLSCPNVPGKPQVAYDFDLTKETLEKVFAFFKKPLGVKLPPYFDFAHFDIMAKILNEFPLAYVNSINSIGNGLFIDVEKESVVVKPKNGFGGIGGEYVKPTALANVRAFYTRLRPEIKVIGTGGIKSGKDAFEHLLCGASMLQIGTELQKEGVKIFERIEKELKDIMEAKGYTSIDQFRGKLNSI

Plasmodium falciparum [4] = assay: Antimalarial activity against Plasmodium falciparum DD2 expressing Saccharomyces cerevisiae DHOD by [3H]hypoxanthine uptake; type: functional, organism-based
Summary of the method: (§1)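 Asexual parasite proliferation measured by [3H]-hypoxanthine incorporation dose–effect curves, in parental DD2 and a transgenic DD2 line expressing yeast cytoplasmic DHOD. IC50 from three independent experiments. Antimycin A, a mixture of A1–A4, expressed in mg/mL.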

Plasmodium falciparum [5] = assay: Activity of Plasmodium falciparum NDH2 expressed in Escherichia coli by Michaelis-Menten plot
Summary of the method: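 Full-length enzyme with C-terminal 6xHis tag, purified in 0.5% Triton X-100. NAD+ formed was quantified by fluorescence: acetophenone base, then formic acid at 100 °C, excitation 372 nm, emission 444 nm. HEPES pH 8.0. One substrate (electron acceptor or NADH) varied while the other was fixed at 500 µM. Km and kcat from best-fit Michaelis–Menten curves, three independent experiments.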

Plasmodium falciparum [6] = assay: Antimalarial activity against Plasmodium falciparum DD2 by [3H]hypoxanthine uptake; type: functional, organism-based; summary of the method: as §1

For `CCCCCCCCCCCCc1cc(=O)c2ccccc2n1O`, the IC50 [1] was over 10 µM, the IC50 [2] was 4 µM and the IC50 [3] was over 10 µM. It also gave an IC50 (Plasmodium falciparum [4]) of over 10 µM.
In the case of `CC1=CC(=O)c2ccccc2C1=O`, the Km (Plasmodium falciparum [5]) is reported as 239 µM and the kcat (Plasmodium falciparum [5]) is reported as 0.0767 s⁻¹.
Compound `O=C1C=CC(=Nc2cc(Cl)c(O)c(Cl)c2)C=C1` has a Km (Plasmodium falciparum [5]) of 4.6 µM and a kcat (Plasmodium falciparum [5]) of 0.0317 s⁻¹.
`CCCCCC[C@H]1C(=O)O[C@H](C)[C@H](NC(=O)c2cccc(NC=O)c2O)C(=O)O[C@@H](C)[C@@H]1OC(=O)CC(C)C` [ANTIMYCIN A] gave an IC50 [1] of over 10 µM, an IC50 [2] of over 10 µM and an IC50 [3] of over 10 µM. The IC50 (Plasmodium falciparum [4]) was over 10 µM.
Compound `C[C@@H]1CC[C@H]2[C@@H](C)C(=O)O[C@@H]3O[C@@]4(C)CC[C@@H]1[C@]32OO4` [ARTEMISININ] has an IC50 [1] of over 10 µM, an IC50 [2] of over 10 µM and an IC50 [3] of over 10 µM. For the same compound, the IC50 (Plasmodium falciparum [4]) was 0.006 µM.
`O=C1C(O)=C([C@H]2CC[C@H](c3ccc(Cl)cc3)CC2)C(=O)c2ccccc21` [ATOVAQUONE] gave an IC50 [1] of over 10 µM, an IC50 [2] of over 10 µM and an IC50 [3] of over 10 µM. The IC50 (Plasmodium falciparum [6]) was 0.002 µM and the IC50 (Plasmodium falciparum [4]) was over 10 µM.
`c1ccc2c(c1)[I+]c1ccccc1-2` [DIPHENYLENEIODONIUM CHLORIDE] gave an IC50 [2] of over 10 µM.
Work on `c1ccc([I+]c2ccccc2)cc1` [DIPHENYLIODONIUM CHLORIDE] yielded an IC50 [1] of over 10 µM, an IC50 [2] of over 10 µM and an IC50 [3] of over 10 µM. For the same compound, the IC50 (Plasmodium falciparum [6]) was 12.4 µM and the IC50 (Plasmodium falciparum [4]) was 10.6 µM.
In the case of `O=c1cc(-c2ccccc2)oc2ccccc12` [FLAVONE], the IC50 [1] is reported as over 10 µM, the IC50 [2] is reported as over 10 µM and the IC50 [3] is reported as over 10 µM. The IC50 (Plasmodium falciparum [6]) was 0.002 µM and the IC50 (Plasmodium falciparum [4]) was over 10 µM.
With `C=C(C)[C@H]1Cc2c(ccc3c2O[C@@H]2COc4cc(OC)c(OC)cc4[C@@H]2C3=O)O1` [ROTENONE] the IC50 [1] was over 10 µM, the IC50 [2] was over 10 µM and the IC50 [3] was over 10 µM. It also gave an IC50 (Plasmodium falciparum [6]) of over 10 µM and an IC50 (Plasmodium falciparum [4]) of over 10 µM.
